Converted amounts (≈) assume the structure as drawn.
Key:
Mus musculus [1] = experiment: Toxicity in C57BL/6 mouse model assessed as adverse event at 100 mg/kg administered via gavage; assay type: organism-based; set-up: dose 100 mg/kg; settings: in vivo, po
How it was run: (§1)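 Acute maximum tolerated dose study in C57BL/6 mice. Escalating oral gavage doses up to 300 mg/kg were given daily for 3 days, formulated in 0.5% methyl cellulose. Dosage was scaled back if mortality or adverse effects were observed.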

[2] = system: Mycobacterium tuberculosis; experiment: Antitubercular activity against Mycobacterium tuberculosis infected in interferon-gamma-gene-disrupted C57BL/6 mouse model assessed as reduction in bacterial load in spleen at 10 mg/kg, po administered daily; assay type: functional
How it was run: (§2)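 Interferon-γ gene-disrupted C57BL/6 (GKO) mice infected with M. tuberculosis. Compound given at 10 mg/kg in 0.5% methyl cellulose by daily gavage for 9 days. Read-out is the reduction in bacterial load (Log10 CFU) in lungs or spleen versus untreated controls, with significance judged by P value (0.05 threshold).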

[3] = Inhibition of purified bovine tubulin polymerization by light scattering assay; set-up: species or system Bos taurus
How it was run: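 Tubulin polymerization assay. IC50 is the concentration that inhibits polymerization by 50%. Each compound was analyzed at least three times, reported as mean ± standard deviation.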

[4] = system: Mycobacterium tuberculosis; experiment: Antituberculosis activity against Mycobacterium tuberculosis H37Ra ATCC 25177 after 6 days using alamar blue dye by broth microdilution assay; assay type: functional; settings: H37Ra ATCC 25177, 144 h
How it was run: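 Strain H37Ra in a colorimetric Alamar blue broth microdilution assay using duplicate two-fold serial dilutions of drug.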

[5] = system: Mycobacterium tuberculosis; experiment: Antituberculosis activity against Mycobacterium tuberculosis H37Rv ATCC 27294 after 7 days using alamar blue assay; assay type: functional; settings: 168 h
How it was run: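 Strain H37Rv growth measured over a 10-point dose-response curve. IC90, the concentration inhibiting bacterial growth by 90%, is extrapolated from the curve.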

[6] = target: T1, Cell division protein FtsZ (Mycobacterium tuberculosis, UniProt P9WN95); experiment: Inhibition of Mycobacterium tuberculosis FtsZ polymerization expressed in Escherichia coli by light scattering assay
T1 sequence (P9WN95 whole entry): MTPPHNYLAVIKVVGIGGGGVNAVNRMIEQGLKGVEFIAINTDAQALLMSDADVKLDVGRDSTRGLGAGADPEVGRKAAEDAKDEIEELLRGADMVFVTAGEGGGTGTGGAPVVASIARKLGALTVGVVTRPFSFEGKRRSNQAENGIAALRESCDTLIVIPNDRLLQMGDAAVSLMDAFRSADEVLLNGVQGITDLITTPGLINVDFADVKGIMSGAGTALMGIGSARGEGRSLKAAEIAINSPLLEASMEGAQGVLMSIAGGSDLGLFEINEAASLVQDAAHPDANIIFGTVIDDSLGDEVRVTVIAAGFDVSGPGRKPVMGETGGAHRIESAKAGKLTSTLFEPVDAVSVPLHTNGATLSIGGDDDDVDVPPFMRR
How it was run: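 Mtb FtsZ polymerization assay with each compound run at least three times. IC50 is the concentration that inhibits polymerization by 50%, reported as mean ± standard deviation.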

Mus musculus [7] = experiment: Toxicity in C57BL/6 mouse model assessed as adverse event at 30 mg/kg administered via gavage; assay type: organism-based; set-up: dose 30 mg/kg; settings: in vivo, po; how it was run: as §1
Mus musculus [8] = experiment: Toxicity in C57BL/6 mouse model assessed as lethality at 300 mg/kg administered via gavage; assay type: organism-based; set-up: dose 300 mg/kg; settings: in vivo, po
How it was run: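 Acute maximum tolerated dose study in C57BL/6 mice. Escalating doses up to 300 mg/kg were given daily for 3 days by gavage in 0.5% methyl cellulose, and doses were scaled back if mortality or adverse effects appeared.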

[9] = system: Mycobacterium tuberculosis; experiment: Antitubercular activity against Mycobacterium tuberculosis infected in interferon-gamma-gene-disrupted C57BL/6 mouse model assessed as reduction in bacterial load in lung at 10 mg/kg, po administered daily; assay type: functional; how it was run: as §2
Vero = experiment: Cytotoxicity against african green monkey Vero cells after 72 hrs by celltiter-glo assay; assay type: cell-based; settings: chlorocebus sabaeus
How it was run: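 Vero cells grown in culture with compound across a 10-point dose-response curve. CC50 is extrapolated as the concentration that inhibits cell growth by 50%. Each compound was assayed at least three times.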

[10] = target: T2, Cell division protein FtsZ (Mycobacterium tuberculosis) (UniProt P9WN95); experiment: Inhibition of Mycobacterium tuberculosis FtsZ polymerization expressed in Escherichia coli at 100 uM by light scattering assay
T2 sequence (whole entry): T1 sequence (P9WN95 whole entry)

Bos taurus = organism: Bos taurus; experiment: Inhibition of purified bovine tubulin polymerization at 100 uM by light scattering assay
[11] = system: Mycobacterium tuberculosis; experiment: Antitubercular activity against Mycobacterium tuberculosis infected in interferon-gamma-gene-disrupted C57BL/6 mouse model assessed as reduction in bacterial load in lung at 10 mg/kg, po administered daily measured after 9 days; assay type: functional; how it was run: as §2
[12] = system: Mycobacterium tuberculosis; experiment: Antitubercular activity against Mycobacterium tuberculosis infected in interferon-gamma-gene-disrupted C57BL/6 mouse model assessed as reduction in bacterial load in spleen at 10 mg/kg, po administered daily measured after 9 days; assay type: functional; how it was run: as §2

SMILES | Activity (Mus musculus [1]) | log10cfu [2] | IC50 [3] | MIC [4] | IC90 [5] | IC50 [6] | Activity (Mus musculus [7]) | Activity (Mus musculus [8]) | log10cfu [9] | CC50 (Vero) | inhibition [10] | inhibition (Bos taurus) | log10cfu [11] | log10cfu [12]
CCOC(=O)Nc1cc(NC(C)CCCN(CC)CC)c2nc(-c3ccccc3)c(-c3ccccc3)nc2n1 (stereo not given) | Toxic | 0.5 | > 100 µM | 0.47 µM (≈ 0.248 µg/mL) | < 0.19 µM | 34.2 µM | Toxic | Toxic | 0.86 |  |  |  |  | 
CCOC(=O)Nc1cc(NCCCCN(CC)CC)c2nc(-c3cccs3)c(-c3cccs3)nc2n1 |  |  | > 100 µM | 0.23 µM (≈ 0.121 µg/mL) | > 100 µM |  |  |  |  | > 40 µM | 64% |  |  | 
CCOC(=O)Nc1cc(NCCCCN(CC)CC)c2nc(-c3ccco3)c(-c3ccco3)nc2n1 |  |  | 41 µM | 3.6 µM (≈ 1.77 µg/mL) | > 100 µM | 16.4 µM |  |  |  | > 40 µM |  |  |  | 
CCOC(=O)Nc1cc(NCCN(C)C)c2nc(-c3ccco3)c(-c3ccco3)nc2n1 |  |  | > 100 µM | ≤ 7 µM | 29 µM | 34.1 µM |  |  |  | 37 µM |  |  |  | 
CCOC(=O)Nc1cc(NC(C)CCCN(CC)CC)c2nc(CC)c(CC)nc2n1 (stereo not given) |  |  | > 100 µM | > 290 µM | > 50 µM | > 100 µM |  |  |  | > 40 µM |  |  |  | 
CCOC(=O)Nc1cc(NC(C)CCCN(CC)CC)c2nc(-c3ccccn3)c(-c3ccccn3)nc2n1 (stereo not given) |  |  | > 100 µM | 54 µM (≈ 28.5 µg/mL) | > 100 µM | 45.7 µM |  |  |  | > 40 µM |  |  |  | 
CCOC(=O)Nc1nc(NC(C)CCCN(CC)CC)c2nc(-c3ccccc3)c(-c3ccccc3)nc2n1 (stereo not given) |  |  |  | 3.8 µM (≈ 2.01 µg/mL) | 1.9 µM | 38.1 µM |  |  |  |  |  | 24% |  | 
CCOC(=O)Nc1cc(NCCN(C)C)c2nc(-c3ccccc3)c(-c3ccccc3)nc2n1 |  |  | > 100 µM | ≤ 7.6 µM | < 0.19 µM | 54.6 µM |  |  |  | 0.7 µM |  |  |  | 
CCOC(=O)Nc1cc(NC(C)CCCN(CC)CC)c2nc(C)c(C)nc2n1 (stereo not given) |  |  | > 100 µM | > 290 µM | > 100 µM | > 100 µM |  |  |  | > 40 µM |  |  |  | 
CCOC(=O)Nc1cc(NCCCCN(CC)CC)c2nc(-c3ccccc3)c(-c3ccccc3)nc2n1 |  |  |  | 0.24 µM (≈ 0.123 µg/mL) | < 0.19 µM | 52 µM |  |  |  | 1.8 µM |  | 40% |  | 
CCOC(=O)Nc1nc(NCCCCN(CC)CC)c2c(n1)SC(c1ccccc1)C(c1ccccc1)=N2 (stereo not given) |  |  | 69.7 µM | 52 µM (≈ 27.7 µg/mL) | 18 µM | 46.2 µM |  |  |  | > 40 µM |  |  |  | 
CCOC(=O)Nc1nc(NC(C)CCCN(CC)CC)c2c(n1)SC(c1ccccc1)C(c1ccccc1)=N2 (stereo not given) |  |  | > 100 µM | 49 µM (≈ 26.8 µg/mL) | 21.7 µM | 46 µM |  |  |  | > 40 µM |  |  |  | 
CCOC(=O)Nc1cc(NC(C)CCCN(CC)CC)c2nc(-c3ccco3)c(-c3ccco3)nc2n1 (stereo not given) |  |  | > 100 µM | 3.6 µM (≈ 1.82 µg/mL) | 7 µM | 26.8 µM |  |  |  | > 40 µM |  |  |  | 
CCN(CC)CCCC(C)Nc1cc(N)nc2nc(-c3ccco3)c(-c3ccco3)nc12 (stereo not given) |  |  | > 100 µM | 150 µM (≈ 65.2 µg/mL) | > 100 µM | 18.6 µM |  |  |  | 14 µM |  |  |  | 
CCOC(=O)Nc1cc(NCCN(CC)CC)c2nc(-c3cccs3)c(-c3cccs3)nc2n1 |  |  | > 100 µM | ≤ 7.9 µM | 0.92 µM | 21 µM |  |  |  | 6.3 µM |  |  |  | 
CCOC(=O)Nc1cc(NCCN(CC)CC)c2nc(-c3ccccc3)c(-c3ccccc3)nc2n1 |  |  | > 100 µM | 1.7 µM (≈ 0.824 µg/mL) | 0.38 µM |  |  |  |  | 2.7 µM | 59% |  |  | 
CCN(CC)CCCC(C)Nc1cc(N)nc2nc(-c3cccs3)c(-c3cccs3)nc12 (stereo not given) |  |  | > 100 µM | 17 µM (≈ 7.93 µg/mL) | 4.1 µM | 29.5 µM |  |  |  | 5.9 µM |  |  |  | 
CCOC(=O)Nc1cc(NC(C)CCCN(CC)CC)c2nc(-c3cccs3)c(-c3cccs3)nc2n1 (stereo not given) |  |  | > 100 µM | 0.43 µM (≈ 0.232 µg/mL) | < 0.19 µM | 34.3 µM |  |  |  | > 40 µM |  |  | 0.51 | 0.58
CCOC(=O)Nc1cc(NCCN(C)C)c2nc(-c3cccs3)c(-c3cccs3)nc2n1 |  |  | > 100 µM | 1.1 µM (≈ 0.515 µg/mL) | < 0.19 µM | 27.3 µM |  |  |  | 1.6 µM |  |  |  | 
CCOC(=O)Nc1cc(NCCN(CC)CC)c2nc(-c3ccco3)c(-c3ccco3)nc2n1 |  |  | > 100 µM | 8.7 µM (≈ 4.04 µg/mL) | > 100 µM | 34.8 µM |  |  |  | 5.5 µM |  |  |  | 
